The nature of series [1]: Brain area under concentration curve after oral administration in diet-induced obese mouse at a dose of 10 mg/kg for 0-24 hr period, n=3. The class given is ADME, organism-based. Details: time < 24 hr, dose 10 mg/kg, route oral. Particulars: in vivo. In outline: (§1)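 Diet-induced obese mice were given a single oral dose of 10 mg/kg. Plasma and brain were sampled over 24 h. […] Values are mean ± SEM, n = 3.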

Series [2] addresses T1, Melanin-concentrating hormone receptor 1 (Homo sapiens, UniProt Q99705). As to the kind of experiment: Inhibitory concentration aganist melanin concentrating hormone receptor 1 expressed in IMR-32 cells using [125I]MCH. The format is cell-based.
Series [3] deals with T1, Melanin-concentrating hormone receptor 1. As to the kind of experiment: Inhibition of melanin concentrating hormone receptor 1 mediated [Ca2+] release in IMR-32 cells in Ca+2 release cell assay. The class given is functional, cell-based.
Series [4] in a line: Maximum concentration in diet-induced obese mouse brain at 10 mg/kg oral administration; n=3. The format is ADME, organism-based. The arrangement: dose 10 mg/kg, route oral. In outline: as §1
The nature of series [5]: Plasma area under concentration curve after oral administration in diet-induced obese mouse at a dose of 10 mg/kg for 0-24 hr period,n=3. The class given is ADME, organism-based. The arrangement: time < 24 hr, dose 10 mg/kg, route oral. The method, boiled down:
as §1

Series [6] is described as follows: Brain area under concentration curve after peroral administration in lean mouse at a dose of 10 mg/kg. The format is ADME, organism-based. Details: dose 10 mg/kg, route oral. As to conditions: in vivo, po.
Series [7] is described as follows: Plasma area concentration under curve after peroral administration in lean mouse at a dose of 10 mg/kg. Details: dose 10 mg/kg, route oral. Particulars: po. The format is ADME, organism-based. In outline: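 Single oral dose of 10 mg/kg given to lean mice. Plasma exposure is expressed as AUC, and brain AUC was measured alongside it. Interanimal variability was below 25% for all values.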

The nature of series [8]: Plasma area under concentration curve after peroral administration in lean mouse at a dose of 10 mg/kg. The format is ADME, organism-based. The arrangement: dose 10 mg/kg, route oral. Particulars: po.
For series [9], the system named is Mus musculus. As to the kind of experiment: Percent change in body weight after oral administration at a dose of 30 mg/kg b.i.d. as compare to vehicle (1% Tween-80 in water) observed for 13 days.
The test system of series [10] is Mus musculus. The experiment in a line: Percent change in body weight after oral administration at a dose of 10 mg/kg b.i.d. as compare to vehicle (1% Tween-80 in water) observed for 13 days.
Series [11] is described as follows: Drug concentration in plasma 1 hr after final dose of 30 mg/kg administered orally. The class given is ADME, organism-based. Details: dose 30 mg/kg, route oral. As to conditions: mouse, po, read-out: Activity. In outline:
(§2)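 Diet-induced obese mice were dosed orally at 10 or 30 mg/kg b.i.d. for 13 days. Body weight was expressed as % change from vehicle controls. Plasma (μg/mL) and brain (μg/g) drug levels were measured 1 h after the final dose. Values are mean ± SEM, n = 3.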

Series [12] is described as follows: Half-life after oral administration. The format is ADME, organism-based, Canis lupus familiaris. Particulars: dog, in vivo.
Series [13] deals with Dopamine receptor (Homo sapiens) (UniProt P14416+P35462+P21918+P21917+P21728). The experiment in a line: Non-selective inhibition against dopamine receptor at 10 uM. The class given is protein assay.
Series [14] addresses Adrenergic receptor alpha-1 (Homo sapiens) (UniProt P35348+P25100+P35368). As to the kind of experiment: Non-selective inhibition against adrenergic-alpha-1 receptor at 10 uM. The format is protein assay.
The nature of series [15]: Plasma concentration after intravenous infusion at a dose of 26 mg/kg/30 min. The class given is ADME, organism-based, Canis lupus familiaris. Details: route intravenous. As to conditions: dog, read-out: Activity.
The nature of series [16]: Bioavailability after oral administration. The format is ADME, organism-based, Canis lupus familiaris. Particulars: dog, in vivo, read-out: Activity.
A short description of series [17]: Peak plasma concentration after iv administration at a dose 2.5 mg/kg. The class given is ADME, organism-based, Canis lupus familiaris. The arrangement: dose 2.5 mg/kg, route intravenous. Particulars: dog. In outline: (§3)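 Male beagle dogs received a single intravenous bolus of 2.5 mg/kg. Plasma was sampled to derive half-life, Cmax, plasma clearance and AUC0-∞. Values are mean ± SEM.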

Series [18] can be described thus: Plasma concentration after intravenous infusion at a dose of 8 mg/kg/30 min. Details: route intravenous. The class given is ADME, organism-based, Canis lupus familiaris. Particulars: dog, read-out: Activity.
The nature of series [19]: Concentration in diet-induced obese mouse brain 12 h after 10 mg/kg oral administration. The class given is ADME, organism-based. As to conditions: read-out: C12h. The arrangement: dose 10 mg/kg, route oral. In outline:
as §1

Series [20] is described as follows: Plasma clearance after iv administration at a dose 2.5 mg/kg. As to conditions: dog, read-out: Clp (converted). Details: dose 2.5 mg/kg, route intravenous. The class given is ADME, organism-based, Canis lupus familiaris. The method, boiled down: as §3
The nature of series [21]: Plasma concentration after intravenous infusion at a dose of 80 mg/kg measured after approximately 12 min. The class given is ADME, organism-based, Canis lupus familiaris. Details: dose 80 mg/kg, route intravenous. As to conditions: dog, read-out: Activity.
Series [22] can be described thus: Half-life after iv administration at a dose 2.5 mg/kg. The format is ADME, organism-based, Canis lupus familiaris. Details: dose 2.5 mg/kg, route intravenous. Particulars: dog, in vivo. The method, boiled down: as §3
Series [23] has as its system Mus musculus. The experiment in a line: Percent change in body weight after oral administration at a dose of 10 mg/kg b.i.d. as compare to vehicle (1% Tween-80 in water) observed for 28 days.
Series [24] concerns the target Voltage-gated inwardly rectifying potassium channel KCNH2 (Homo sapiens, UniProt Q12809). The experiment in a line: Inhibition of human potassium channel HERG.
A short description of series [25]: Drug concentration in brain 1 hr after final dose of 10 mg/kg, administered orally. The format is ADME, organism-based. Details: dose 10 mg/kg, route oral. As to conditions: mouse, po, read-out: Activity. In outline:
as §2

Series [26] has as its system Mus musculus. The experiment in a line: Drug concentration in brain 1 hr after final dose of 10 mg/kg, administered orally. As to conditions: po.
A short description of series [27]: Peak plasma concentration after oral administration. The class given is ADME, organism-based, Canis lupus familiaris. Particulars: dog. The arrangement: route oral.
The nature of series [28]: Plasma area under curve after oafter iv administration at a dose 2.5 mg/kg. The arrangement: dose 2.5 mg/kg, route intravenous. Particulars: dog, in vivo. The format is ADME, organism-based, Canis lupus familiaris. In outline: as §3
The nature of series [29]: Drug concentration in plasma 1 hr after final dose of 10 mg/kg administered orally. The class given is ADME, organism-based. Details: dose 10 mg/kg, route oral. Particulars: mouse, po, read-out: Activity. The method, boiled down: as §2
The subject of series [30] is Mus musculus. As to the kind of experiment: Percent change in body weight after oral administration at a dose of 30 mg/kg b.i.d. as compare to vehicle (1% Tween-80 in water) observed for 28 days.
Series [31] is described as follows: Plasma concentration at the end of the first infusion in dog cardiovascular assay; value is in between 2.75-2.93. The format is ADME, Canis lupus familiaris. As to conditions: iv.
The nature of series [32]: Plasma concentration at the end of the first infusion in dog cardiovascular assay; value is in between 1.36-1.43. As to conditions: iv. The class given is ADME, Canis lupus familiaris.

Where “and” joins values, the source holds several entries; their conditions need not be identical. Equal entries are not always repeated.

T1 sequence (Q99705 whole entry): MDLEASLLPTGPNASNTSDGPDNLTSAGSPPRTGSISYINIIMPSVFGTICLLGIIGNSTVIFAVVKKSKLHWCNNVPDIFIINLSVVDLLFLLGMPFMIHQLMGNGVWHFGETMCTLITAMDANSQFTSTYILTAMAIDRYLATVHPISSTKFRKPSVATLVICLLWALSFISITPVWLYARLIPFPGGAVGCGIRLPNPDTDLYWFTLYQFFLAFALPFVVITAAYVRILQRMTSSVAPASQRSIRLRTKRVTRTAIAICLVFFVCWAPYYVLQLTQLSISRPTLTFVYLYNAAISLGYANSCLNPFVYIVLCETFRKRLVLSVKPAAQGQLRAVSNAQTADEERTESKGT
Voltage-gated inwardly rectifying potassium channel KCNH2, sequence (Q12809 whole entry): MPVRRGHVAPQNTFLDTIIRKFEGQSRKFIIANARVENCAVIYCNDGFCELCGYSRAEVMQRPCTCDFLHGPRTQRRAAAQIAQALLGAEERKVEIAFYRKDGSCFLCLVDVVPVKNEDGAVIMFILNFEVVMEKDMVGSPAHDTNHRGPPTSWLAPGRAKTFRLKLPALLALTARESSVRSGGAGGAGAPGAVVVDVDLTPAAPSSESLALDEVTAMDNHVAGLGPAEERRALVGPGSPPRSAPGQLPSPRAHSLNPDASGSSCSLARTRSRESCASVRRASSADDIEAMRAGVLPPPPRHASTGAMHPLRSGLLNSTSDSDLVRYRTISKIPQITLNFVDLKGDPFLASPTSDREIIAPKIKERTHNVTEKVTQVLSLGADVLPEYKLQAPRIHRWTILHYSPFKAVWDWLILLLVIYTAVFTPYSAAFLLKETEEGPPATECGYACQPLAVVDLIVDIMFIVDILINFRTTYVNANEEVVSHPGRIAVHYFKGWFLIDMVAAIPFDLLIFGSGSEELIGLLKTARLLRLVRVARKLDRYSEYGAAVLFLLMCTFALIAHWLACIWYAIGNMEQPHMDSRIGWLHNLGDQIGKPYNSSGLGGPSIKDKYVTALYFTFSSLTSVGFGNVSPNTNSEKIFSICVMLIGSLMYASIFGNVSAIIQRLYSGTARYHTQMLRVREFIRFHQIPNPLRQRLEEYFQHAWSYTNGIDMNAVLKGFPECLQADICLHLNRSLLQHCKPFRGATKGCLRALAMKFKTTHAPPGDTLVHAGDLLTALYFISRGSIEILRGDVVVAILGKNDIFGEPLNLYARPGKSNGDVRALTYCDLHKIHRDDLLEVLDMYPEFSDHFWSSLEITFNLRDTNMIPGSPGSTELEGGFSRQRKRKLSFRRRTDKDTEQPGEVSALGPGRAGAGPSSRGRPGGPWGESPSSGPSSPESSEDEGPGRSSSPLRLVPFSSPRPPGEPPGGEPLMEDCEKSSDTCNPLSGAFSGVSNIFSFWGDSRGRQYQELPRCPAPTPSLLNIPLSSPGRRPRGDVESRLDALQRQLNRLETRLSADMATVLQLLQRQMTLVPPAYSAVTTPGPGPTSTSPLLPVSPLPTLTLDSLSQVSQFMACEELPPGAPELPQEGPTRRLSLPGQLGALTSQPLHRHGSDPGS

One may read the IC50 as the concentration needed to halve the response being measured. `O=c1cc(NC2CCN(Cc3ccc4ocnc4c3)CC2)c2cc(Cl)ccc2o1` showed an AUC in series [1] of 0 µg·h/g. In addition, the IC50 in series [2] turned out to be 3 nM; in [3] it was 163 nM.

In [3], `CC(C)(C)c1ccc(CN2CCC(/N=c3\cc(O)oc4ccc(Cl)cc34)CC2)cc1` displayed a concentration for half-maximal inhibition (IC50) greater than 10000 nM.

One may read the Cmax as the maximum level reached in the sampled fluid or tissue. In the case of `O=c1cc(NC2CCN(Cc3ccc4c(c3)CCO4)CC2)c2cc(Cl)ccc2o1`, the Cmax in [4] was 294 ng/g. This compound displayed an AUC at 24 h in series [5] of 621 ng·h/mL. This compound gave an AUC in [1] of 0.449 µg·h/g. The IC50 is 27 nM in series [2] and 41 nM in series [3].

Consider `Cn1ccc2ccc(CN3CCC(/N=c4\cc(O)oc5ccc(Cl)cc45)CC3)cc21`, for which the IC50 in [2] came to 60 nM; in [3], 162 nM.

For `O=c1cc(NC2CCN(Cc3ccc4cc[nH]c4c3)CC2)c2cc(Cl)ccc2o1`, the IC50 came out at 24 nM in [2] and 28 nM in series [3].

As for `O=c1cc(NC2CCN(C/C=C/c3ccccc3)CC2)c2ccccc2o1`, the concentration for half-maximal inhibition (IC50) was found to be 191 nM in series [2] and 1040 nM in [3].

Regarding `O=c1cc(NC2CCN(C/C=C/c3ccccc3)CC2)c2cc(Cl)ccc2o1`, the AUC in series [6] was found to be 2.6 µg·h/g; in [7], 1920 ng·h/mL. Moreover, the IC50 in series [2] was determined as 9 nM; in [3], 211 nM.

Consider `COc1ccc2oc(O)c/c(=N\C3CCN(C/C=C/c4ccccc4)CC3)c2c1`, for which the AUC amounted to 980 ng·h/mL in [8] and 0.43 µg·h/g in series [6]. The values for the IC50 in [2] and in series [3] were 4 nM and 44 nM, respectively.

Take `O=c1cc(NC2CCN(Cc3ccc4ncoc4c3)CC2)c2cc(Cl)ccc2o1`: the half-maximal inhibitory concentration (IC50) was determined as 75 nM in series [2] and 461 nM in series [3].

Take `O=c1cc(NC2CCN(Cc3ccc4sccc4c3)CC2)c2cc(Cl)ccc2o1`: the IC50 came to 6 nM in series [2] and 189 nM in [3].

The term half-life denotes the time needed for the level to fall by half in the phase considered. For orientation: inhibition means the share of the control response that was lost under treatment. With `O=c1cc(NC2CCN(Cc3ccc4c(c3)OCO4)CC2)c2cc(Cl)ccc2o1`, the “% change” value with Mus musculus [9] is listed as -18.2%; with Mus musculus [10] it was -6.9%; with Mus musculus [23], -16%; with Mus musculus [30], -31%. For the same compound, the concentration at 1 h in [11] turned out to be 6010 ng/mL; in [25], 2210 ng/g; with Mus musculus [26], 6460 ng/g; in series [29], 2000 ng/mL. The half-life was 4.4 h in series [12] and 3.9 h in series [22]. Moreover, the inhibition was 60% in series [13]; 75% and 69% in [14]. Further, the concentration at 0.5 h in series [15] stood at 11800 ng/mL; in series [18], 3330 ng/mL. Also, in [16], the bioavailability came out at 48%. Moreover, the highest concentration (Cmax) in series [17] is 1600 ng/mL; in series [4], 454 ng/g; in series [27], 200 ng/mL. Also, the concentration at 12 h in series [19] is 175 ng/g. For the same compound, in [20], the clearance was 15.8 mL/min/kg. Besides, the AUC at 24 h in series [5] came to 6350 ng·h/mL. The concentration at 0.2 h in series [21] is 19900 ng/mL. The IC50 in series [2] was found to be 2 nM; in series [24] it was 2250 nM; in series [3] it was 28 nM. In [28], this compound displayed an AUC of 2660 ng·h/mL.

As for `O=c1cc(NC2CCN(Cc3ccc4[nH]ccc4c3)CC2)c2cc(Cl)ccc2o1`, the concentration at 12 h in series [19] worked out at 18 ng/g. This compound also showed a maximum concentration (Cmax) in [4] of 182 ng/g. Further, the AUC at 24 h in series [5] stood at 2870 ng·h/mL. The compound also returned an AUC in series [1] of 1.18 µg·h/g. Moreover, the IC50 in series [2] stood at 7 nM; in series [3], 63 nM.

Turning to `O=c1cc(NC2CCN(Cc3ccc4c(c3)OC(F)(F)O4)CC2)c2cc(Cl)ccc2o1`, the values for the IC50 in series [2] and in [3] were 19 nM and 581 nM, respectively.

Regarding `O=c1cc(NC2CCN(Cc3ccc4ccccc4c3)CC2)c2cc(Cl)ccc2o1`, the values for the IC50 in series [2] and in series [3] were 21 nM and 92 nM, respectively.

With `COc1ccc2oc(O)c/c(=N\C3CCN(Cc4ccc5c(c4)OCO5)CC3)c2c1`, the Activity in [31] and in series [32] was 2.84 µg/mL throughout. The compound also came in with an IC50 in [3] of 11 nM.

These data come from ChEMBL document CHEMBL1141081, “Discovery and characterization of aminopiperidinecoumarin melanin concentrating hormone receptor 1 antagonists” (J Med Chem, 2005).
